Fewer inactive variants are shown than the library holds.
B1: tRNA (parent)
chain: GUUCCGUUGGCGUAAUGGUAACGCGUCUCCCUCCUAAGGAGAAGACUGCGGGUUCGAGUCCCGUACGGAACG

Variants of: B1
Experiment: yeast fitness relative to wild type (ratio to wild type); higher = fitter; tRNA-Arg(CCU), competitive growth, 37 C, YPD
In short: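 For this measurement, the tRNA-Arg(CCU) gene was varied by chemical synthesis at a 3% per-site mutation rate across 69 sites, and each variant was placed at the native genomic locus in Saccharomyces cerevisiae. The pooled strains went through a 24-hour competition in YPD at 37°C in six parallel replicates, with amplicons from start and end populations read by 100-nucleotide paired-end sequencing. Darwinian fitness relative to wild type followed from the change in each genotype's frequency. Genotypes needed ≥ 100 starting reads, and estimates < 0.5 were set to 0.5.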
GUUCCGUUGGCGUAAUGGUAACGCAUCUCCCUCCUAAGGAGAAGAGUGCGGGUUCGAGUCCCGUACGGAACG [G25A C46G] showed a yeast fitness of 0.99.
Work on GUUCCGUUGGCGUAAUGGUAACGCAUCUCCCUCCUAAGGAGAAGAGUGCGGGAUCGAGUCCCGUCCGGAACG [G25A C46G U53A A65C] yielded a yeast fitness of at most 0.5.
GUUCCGUUGGCGUAAUGGUAACGCAUCUCCCUCCUAAGGAGAAGAUUGCGGGUUCGAGUCCCGUACGGAACG [G25A C46U] showed a yeast fitness of 0.938.
GUUCCGUUGGCGUAAUGGUAACGCAUCUCCCUCCUAAGGAGAAGAUUGCGGGUUCGUGUCCCGUACGGAACG [G25A C46U A57U] gave a yeast fitness of 0.965.
GUUCCGUUGGCGUAAUGGUAACGCAUCUCCCUCCUAAGGAGAAGAUUGCGGGUUCGAGUCCGGUACGGAACG [G25A C46U C62G] showed a yeast fitness of 0.739.
With GUUCCGUUGGCGUAAUGGUAACGCAUCUCCCUCCUAAGGAGAAGACUGUGGGUUCGAGUCCCGUACGGAACG [G25A C49U] the yeast fitness was 0.991.
GUUCCGUUGGCGUAAUGGUAACGCAUCUCCCUCCUAAGGAGAAGACUGUGGGUUCGAGUCCCGUGCGGACCG [G25A C49U A65G A70C] showed a yeast fitness of at most 0.5.
In the case of GUUCCGUUGGCGUAAUGGUAACGCAUCUCCCUCCUAAGGAGAAGACUGUGGGUUCGAGUCCCGUUCGGAACG [G25A C49U A65U], the yeast fitness is reported as 0.849.
For GUUCCGUUGGCGUAAUGGUAACGCAUCUCCCUCCUAAGGAGAAGACUGUGGGUUUGCGUCCCGUACGGAACG [G25A C49U C55U A57C], the yeast fitness was at most 0.5.
For GUUCCGUUGGCGUAAUGGUAACGCAUCUCCCUCCUAAGGAGAAGACUGUGGGUUCGAGUCCCGCACGGAACG [G25A C49U U64C], the yeast fitness was 0.782.
For GUUCCGUUGGCGUAAUGGUAACGCAUCUCCCUCCUAAGGAGAAGACUGCGGGUUGGAGUCCCGUACGGAACG [G25A C55G], the yeast fitness was 0.681.
Variant GUUCCGUUGGCGUAAUGGUAACGCAUCUCCCUCCUAAGGAGAAGACUGCGGGUUUGAGUCCCGUACGGCACG [G25A C55U A69C] has a yeast fitness of 0.639.
With GUUCCGUUGGCGUAAUGGUAACGCAUCUCCCUCCUAAGGAGAAGACUGCGGGUUUGAGCCCCGUCCGGAACG [G25A C55U U59C A65C] the yeast fitness was at most 0.5.
Variant GUUCCGUUGGCGUAAUGGUAACGCAUCUCCCUCCUAAGGAGAAGACUGCGGGUUCGAGUACCGUACGGAACG [G25A C60A] has a yeast fitness of 0.66.
For GUUCCGUUGGCGUAAUGGUAACGCAUCUCCCUCCUAAGGAGAAGACUGCGGGUUCGAGUAACAUACGGAACG [G25A C60A C61A G63A], the yeast fitness was 0.75.
Work on GUUCCGUUGGCGUAAUGGUAACGCAUCUCCCUCCUAAGGAGAAGACUGCGGGUUCGAGUAGCGUUCGGAACG [G25A C60A C61G A65U] yielded a yeast fitness of at most 0.5.
For GUUCCGUUGGCGUAAUGGUAACGCAUCUCCCUCCUAAGGAGAAGACUGCGGGUUCGAGUGCCGUACGGAACG [G25A C60G], the yeast fitness was 0.718.
GUUCCGUUGGCGUAAUGGUAACGCAUCUCCCUCCUAAGGAGAAGACUGCGGGUUCGAGUGACAUACGGAACG [G25A C60G C61A G63A] gave a yeast fitness of at most 0.5.
With GUUCCGUUGGCGUAAUGGUAACGCAUCUCCCUCCUAAGGAGAAGACUGCGGGUUCGAGUCACGUACGGAACG [G25A C61A] the yeast fitness was 0.595.
GUUCCGUUGGCGUAAUGGUAACGCAUCUCCCUCCUAAGGAGAAGACUGCGGGUUCGAGUCGCGUACGGAACG [G25A C61G] showed a yeast fitness of 0.679.
With GUUCCGUUGGCGUAAUGGUAACGCAUCUCCCUCCUAAGGAGAAGACUGCGGGUUCGAGUCUCGUACGGAACG [G25A C61U] the yeast fitness was 0.971.
Variant GUUCCGUUGGCGUAAUGGUAACGCAUCUCCCUCCUAAGGAGAAGACUGCGGGUUCGAGUCUCGUACGGCACG [G25A C61U A69C] has a yeast fitness of 0.637.
With GUUCCGUUGGCGUAAUGGUAACGCAUCUCCCUCCUAAGGAGAAGACUGCGGGUUCGAGUCCAGUACGGAACG [G25A C62A] the yeast fitness was 0.843.
GUUCCGUUGGCGUAAUGGUAACGCAUCUCCCUCCUAAGGAGAAGACUGCGGGUUCGAGUCCAGUACGGAUCG [G25A C62A A70U] showed a yeast fitness of 0.678.
Variant GUUCCGUUGGCGUAAUGGUAACGCAUCUCCCUCCUAAGGAGAAGACUGCGGGUUCGAGUCCGGUACGGAACG [G25A C62G] has a yeast fitness of 0.855.
With GUUCCGUUGGCGUAAUGGUAACGCAUCUCCCUCCUAAGGAGAAGACUGCGGGUUCGAGUCCUGUACGGAACG [G25A C62U] the yeast fitness was 0.931.
Work on GUUCCGUUGGCGUAAUGGUAACGCAUCUCCCUCCUAAGGAGAAGACUGCGGGUUCGAGUCCCGUAAGGAACG [G25A C66A] yielded a yeast fitness of 0.631.
In the case of GUUCCGUUGGCGUAAUGGUAACGCAUCUCCCUCCUAAGGAGAAGACUGCGGGUUCGAGUCCCGUAUGGAACG [G25A C66U], the yeast fitness is reported as 0.902.
With GUUCCGUUGGCGUAAUGGUAACGCAUCUCCCUCCUAACGAGAAGACUGCGGGUUCGAGUCCCGUACGGAACG [G25A G38C] the yeast fitness was 0.775.
For GUUCCGUUGGCGUAAUGGUAACGCAUCUCCCUCCUAAGAAGAAGACUGCGGAUUCGAGUCCCGUACGGAACG [G25A G39A G52A], the yeast fitness was at most 0.5.
For GUUCCGUUGGCGUAAUGGUAACGCAUCUCCCUCCUAAGCAGAAGACUGCGGGUUCGAGUCCCGUACGGAACG [G25A G39C], the yeast fitness was 0.755.
GUUCCGUUGGCGUAAUGGUAACGCAUCUCCCUCCUAAGGAAAUGACUGCGGGUUCGAGUCCCGUACGGAACG [G25A G41A A43U] showed a yeast fitness of at most 0.5.
Variant GUUCCGUUGGCGUAAUGGUAACGCAUCUCCCUCCUAAGGAAAAGACUGCGGGUUCGAGUCCCGUACGGACCG [G25A G41A A70C] has a yeast fitness of 0.714.
With GUUCCGUUGGCGUAAUGGUAACGCAUCUCCCUCCUAAGGAAAAGAAUGCGGGUUCGAGUCCCGUACGGCACG [G25A G41A C46A A69C] the yeast fitness was 0.935.
In the case of GUUCCGUUGGCGUAAUGGUAACGCAUCUCCCUCCUAAGGAAAAGAGUGCAGGUUCGAGUCCAGUACGGAACG [G25A G41A C46G G50A C62A], the yeast fitness is reported as at most 0.5.
Work on GUUCCGUUGGCGUAAUGGUAACGCAUCUCCCUCCUAAGGACAAGACUGCGGGUUCGAGUCCCGUACGGAACG [G25A G41C] yielded a yeast fitness of 0.974.
For GUUCCGUUGGCGUAAUGGUAACGCAUCUCCCUCCUAAGGACAAGACUGCGGGUUCGUGUCCCGUACGGAACG [G25A G41C A57U], the yeast fitness was 0.649.

Source: the RNAGym collection of RNA variant scans (doi:10.1126/science.aae0568)
